# ChEMBL document CHEMBL1641407, “Imidazo[4,5-d]thiazolo[5,4-b]pyridine based inhibitors of IKK2: synthesis, SAR, PK/PD and activity in a preclinical model of rheumatoid arthritis” (Bioorg Med Chem Lett, 2011)
# Assays:
# [1] = Tmax in mouse at 2 mg/kg, iv and 10 mg/kg, po; assay type: ADME, organism-based; conditions: in vivo
# Mus musculus [2] = test: Antiarthritic activity in mouse assessed as decrease in collagen-induced arthritis at 60 mg/kg, po BID administered at time of second collagen challenge on day 25 measured on day 42; assay type: functional
# How it was run: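 Collagen-induced arthritis in mice, n = 14–15 per group. Collagen priming injection on day 1, second collagen injection on day 25. Dosing 60 mg/kg by oral gavage twice daily, or vehicle, starting at the second injection. Read-out is the average gross clinical score per treatment group.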
# [3] = Cmax in rat at 2 mg/kg, iv and 10 mg/kg, po; assay type: ADME, organism-based; conditions: in vivo
# [4] = molecular target: T1, Inhibitor of nuclear factor kappa-B kinase subunit beta (Homo sapiens, UniProt O14920); test: Inhibition of IKK2
# T1 sequence (O14920 whole entry): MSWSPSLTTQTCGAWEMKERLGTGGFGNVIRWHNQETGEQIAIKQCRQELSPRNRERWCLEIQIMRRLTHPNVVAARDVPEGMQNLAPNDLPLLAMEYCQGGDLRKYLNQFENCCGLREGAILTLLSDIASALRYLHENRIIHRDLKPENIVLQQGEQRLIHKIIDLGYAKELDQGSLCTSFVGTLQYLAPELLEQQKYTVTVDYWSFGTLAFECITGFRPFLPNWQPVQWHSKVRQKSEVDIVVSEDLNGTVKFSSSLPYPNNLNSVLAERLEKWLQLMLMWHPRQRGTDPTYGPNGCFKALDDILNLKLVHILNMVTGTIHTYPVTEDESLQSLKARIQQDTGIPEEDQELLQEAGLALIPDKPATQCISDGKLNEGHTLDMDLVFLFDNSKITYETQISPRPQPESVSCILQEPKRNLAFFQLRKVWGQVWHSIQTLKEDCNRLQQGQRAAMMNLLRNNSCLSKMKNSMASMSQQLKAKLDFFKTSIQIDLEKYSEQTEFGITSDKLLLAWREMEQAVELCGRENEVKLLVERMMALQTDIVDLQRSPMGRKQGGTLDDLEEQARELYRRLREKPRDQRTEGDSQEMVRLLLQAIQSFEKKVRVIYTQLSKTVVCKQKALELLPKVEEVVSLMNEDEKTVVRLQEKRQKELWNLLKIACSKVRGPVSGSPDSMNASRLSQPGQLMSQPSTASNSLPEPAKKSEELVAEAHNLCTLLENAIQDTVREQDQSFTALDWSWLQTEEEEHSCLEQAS
# How it was run: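 IKK-2 added at room temperature to 50 µg/mL GST-IκBα with ATP in 25 mM Tris·HCl, pH 7.5, containing MgCl₂, phosphate salts, NaCl, KCl, 1 mM DTT, 5% glycerol and BSA. Stopped after 60 min with 33 mM EDTA. Phospho-IκBα read by fluorescence-polarization competition between an anti-phospho-IκBα antibody and a fluorescein-labelled phosphopeptide.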
# [5] = Volume of distribution at steady state in dog at 2 mg/kg, iv; assay type: ADME, organism-based, Canis lupus familiaris; parameters: dose 2 mg/kg, route intravenous; conditions: in vivo, read-out: Vdss
# How it was run: (§1)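 Dog pharmacokinetics, iv dosing only, in vehicle PEG400:water 80:20.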
# Blood [6] = test: Antiinflammatory activity in mouse whole blood assessed as inhibition of LPS-induced TNFalpha release treated for 5 mins before LPS challenge measured after 6 hrs by ELISA; assay type: functional, tissue-based
# [7] = Clearance in rat at 2 mg/kg, iv and 10 mg/kg, po; assay type: ADME, organism-based; conditions: in vivo
# [8] = Cmax in mouse at 2 mg/kg, iv and 10 mg/kg, po; assay type: ADME, organism-based; conditions: in vivo
# Mus musculus [9] = test: Total AUC in mouse at 2 mg/kg, iv and 10 mg/kg, po; assay type: ADME, organism-based; conditions: in vivo
# Rattus norvegicus = test: Total AUC in rat at 2 mg/kg, iv and 10 mg/kg, po; assay type: ADME, organism-based; conditions: in vivo
# PBMC = test: Antiinflammatory activity in human PBMC assessed as inhibition of LPS-induced TNFalpha release treated for 5 mins before LPS challenge measured after 6 hrs by ELISA; assay type: functional, cell-based
# How it was run: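 PBMCs purified from heparinized healthy-volunteer blood by Ficoll-Hypaque gradient and suspended at 5 × 10⁶/mL in RPMI with 10% FBS. Cells preincubated with compound (0.2% DMSO) for 5 min at room temperature. LPS added from a 200 ng/mL stock, then 6 h at 37 °C. Medium TNF-α measured by ELISA. IC50 by linear regression.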
# Blood [10] = test: Antiinflammatory activity in human whole blood assessed as inhibition of LPS-induced TNFalpha release treated for 5 mins before LPS challenge measured after 6 hrs by ELISA; assay type: functional, tissue-based
# [11] = Oral bioavailability in mouse at 10 mg/kg; assay type: ADME, organism-based; conditions: in vivo
# [12] = Half life in dog at 2 mg/kg, iv; assay type: ADME, organism-based, Canis lupus familiaris; parameters: dose 2 mg/kg, route intravenous; conditions: in vivo; how it was run: as §1
# [13] = Clearance in mouse at 2 mg/kg, iv and 10 mg/kg, po; assay type: ADME, organism-based; conditions: in vivo
# [14] = Tmax in rat at 2 mg/kg, iv and 10 mg/kg, po; assay type: ADME, organism-based; conditions: in vivo
# Mus musculus [15] = test: Antiinflammatory activity in BALB/c mouse assessed as inhibition of LPS-induced TNFalpha release at 100 mg/kg, po administered for 5 hrs before LPS challenge measured after 6.5 hrs post dose by ELISA; assay type: functional
# How it was run: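 BALB/c female mice, 6–8 weeks old, n = 7–8 per treatment. Compounds given by oral gavage at 30 and 100 mg/kg in PEG400/HCl/Tween80/water; controls received vehicle alone. Five hours later, E. coli O111:B4 LPS 50 µg/kg ip. Serum collected 90 min after LPS, TNF-α measured by ELISA. Drug exposure sampled 6.5 h post-dose. Mean ± standard error.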
structure (smiles),measurement,setting,value
CCNc1nc2sc(-c3cccc([C@H](C)NC(C)=O)c3)nc2c2c1ncn2C,Tmax,[1],30 min
same,inhibition in vivo at 60 mg/kg,Mus musculus [2],80%
same,Cmax,[3],1650 nM
same,IC50,[4],0.019 µM
same,Vd,[5],3.1 L/kg
same,IC50,Blood [6],1 µM
same,clearance,[7],63 mL/min/kg
same,Cmax,[8],1330 nM
same,AUC,Mus musculus [9],3000 nM
same,AUC,Rattus norvegicus,4.63 µM
same,IC50,PBMC,0.22 µM
same,IC50,Blood [10],2 µM
same,bioavailability,[11],57%
same,half-life,[12],42 min
same,clearance,[13],62 mL/min/kg
same,Tmax,[14],120 min
same,inhibition in vivo at 100 mg/kg,Mus musculus [15],75%
